HSP90 refold inh: blocks HSP90-mediated luciferase refolding in reticulocyte lysate; inhibition, % at 5.6 µM; AID 1789; Rabbit reticulocyte lysate, luciferase refolding luminescence, 3 h; actives 0.91% (n = 290,000);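 active means inhibition above the screen-wide mean plus 3 SD, computed separately per campaign, cut at about 16% in these data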;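 further: inhibitors lower the luminescence because luciferase stays unfolded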
PPC-1+TRAIL kill: compounds killing PPC-1 cancer cells with TRAIL present (potentiator screen, no TRAIL-free arm). PPC-1 cells + TRAIL, ATPLite viability luminescence. cell killing (% activity), % at 4 µM or 5 µM. actives 0.41% (n = 220,000);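 active means cell killing above 50% in the first pass at 4 µM, then a duplicate retest at 5 µM averaging 50% or more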
FLuc inh counter: counter-screen for luciferase assay inhibitors: firefly luciferase inhibition; actives 1.5% (n = 200,000); P08659; ATPLite firefly luciferase biochemical luminescence, 10 min; inhibition, % at 10 µM; AID 1006;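 active means inhibition above about 50% when tested at 10 µM, limit read from the data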
Target sequence (P08659 whole entry, looked up): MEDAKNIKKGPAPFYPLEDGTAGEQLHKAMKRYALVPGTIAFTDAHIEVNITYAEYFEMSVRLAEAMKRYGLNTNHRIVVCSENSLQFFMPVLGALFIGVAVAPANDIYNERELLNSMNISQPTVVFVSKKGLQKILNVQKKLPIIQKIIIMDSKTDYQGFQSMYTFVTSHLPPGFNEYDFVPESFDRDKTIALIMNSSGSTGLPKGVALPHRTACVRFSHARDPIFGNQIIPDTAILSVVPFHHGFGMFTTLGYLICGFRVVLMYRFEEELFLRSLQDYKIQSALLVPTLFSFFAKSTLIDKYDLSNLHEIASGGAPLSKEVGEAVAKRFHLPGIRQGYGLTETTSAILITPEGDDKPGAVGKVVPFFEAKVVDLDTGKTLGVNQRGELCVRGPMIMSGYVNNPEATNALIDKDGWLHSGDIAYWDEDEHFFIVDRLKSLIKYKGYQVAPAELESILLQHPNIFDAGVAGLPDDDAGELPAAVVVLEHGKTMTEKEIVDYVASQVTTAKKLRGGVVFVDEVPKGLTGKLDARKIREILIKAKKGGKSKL
TRAIL sens C8: caspase-8 TRAIL sensitization. inhibition (viability loss, TRAIL sensitization), % at 10 µM. NB7+C8 cells + TRAIL, ATPlite viability luminescence. actives 1% (n = 360,000). AID 624354;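 active means compounds causing at least 50% loss of cell viability in the single-dose screen, relative to plate controls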
STAT3 inh: reduces IL-6 driven STAT3 reporter signal. actives 0.89% (n = 190,000). inhibition, % at 5.5 µM. AID 862. U3A cells, IL-6 STAT3-luciferase reporter, luminescence; host cell line lacks STAT1;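 active means inhibition above the mean inhibition across all screened compounds plus 3 SD, cut at about 44% in these data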
FLuc act counter: firefly luciferase counter-screen for stimulation assays | P08659 | ATPlite luciferase biochemical, luminescence, 10 min; 0 = ATP-free wells, 1 = DMSO control | activation factor at 10 µM | 200,000 tested, under 10 active;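 active means luciferase activation factor, scaled between plate controls, of at least 2 with compound at 10 µM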
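System: cell-free luciferase reagent; medium: PBS as buffer for the ATP substrate; doses: test compounds dosed from 2 mM stocks in 100% DMSO; incubation: 10 min, room temperature; measured by: luminescence from luciferase reaction; read-out: luciferase activation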
Numbers stand for hits; 0 = inactive; - = no result shown. In the library only some 2.2% were active in any assay of this set; here they are far more common.

SMILES | HSP90 refold inh | PPC-1+TRAIL kill | FLuc inh counter | TRAIL sens C8 | STAT3 inh | FLuc act counter
COc1ccc(C(=O)COC(=O)c2ccco2)cc1 | 0 | 0 | 72 | 0 | 0 | 0
Cc1ccc(-c2nc(-c3cccnc3)no2)c(C)c1 | 0 | 0 | 65 | 0 | 0 | 0
CC(=O)Oc1ccc2c(=O)c(N3C(=O)c4ccccc4C3=O)c(C)oc2c1 | 0 | 0 | 0 | 0 | 0 | 0
Cc1ccc2nc(C)c(C(=O)NN=C3CCN(C)CC3)n2c1 | 0 | 0 | 0 | 0 | 0 | 0
Nc1nc(SCC(=O)c2c(N)n(Cc3ccccc3)c(=O)[nH]c2=O)n[nH]1 | 0 | 0 | - | 0 | - | -
COc1ccc(Cc2nnc(SCC(=O)Nc3ccccc3C#N)o2)cc1 | 0 | - | - | 0 | - | -
COc1ccc(CC(=O)Nc2ccc(-c3nnc(-c4ccccc4)o3)cc2)cc1OC | 0 | 0 | 0 | 0 | 0 | 0
O=C(O)c1cc(-c2ccc3c(c2)OCO3)nc2ccc(Br)cc12 | 0 | 0 | 72 | 0 | 0 | 0
CCCCCCCCNc1ncnc2ccccc12 | 0 | 0 | 0 | 0 | 89 | 0
Cc1c(Br)c([N+](=O)[O-])nn1CC(=O)NCc1cccnc1 | 0 | 0 | 0 | 0 | 0 | 0
CN(Cc1ccccc1)C(=O)c1cnc(Cc2c[nH]c3ccccc23)c(I)c1 | - | - | - | 0 | - | -
C#Cc1ccc(NC(=O)C2(C)CCN2C(=O)C2(c3ccccc3)CCCC2)cc1 (configuration not stated) | - | - | - | 86 | - | -
Cc1ccc(C(=O)N/C(=C\c2ccc(-c3ccccc3[N+](=O)[O-])o2)C(=O)NCCCN(C)C)cc1 | 0 | - | - | 49 | - | -
CCC(Cc1ccccc1)NC(=O)C1CCN(S(=O)(=O)c2ccc3c(c2)CC(C)N3C(C)=O)CC1 (configuration not stated) | 0 | - | - | 0 | - | -
Cc1ccc(C=Nc2ccccc2C(N)=O)o1 | 0 | 0 | 54 | 0 | 0 | 0
Cc1cccc2sc(N(CCN(C)C)C(=O)/C=C/c3cccs3)nc12 | 0 | 0 | 0 | 0 | 0 | 0
O=C(N/N=C/C(Cl)=C/c1ccccc1)c1ccccn1 | 0 | 0 | 81 | 56 | 0 | 0
CC(C)Oc1cccc(-c2cc(C(=O)N3CCN(S(C)(=O)=O)CC3)c3ccccc3n2)c1 | 0 | 0 | 52 | 0 | 0 | 0
COc1cc2nc(SCc3ccc(Cl)cc3Cl)n(Cc3cccs3)c(=N)c2cc1OC | 0 | 0 | 0 | 0 | 0 | 0
Cc1cccc(C)c1NC(=O)NN=C1CCCCC1 | 0 | 0 | - | 0 | - | -
Cc1cccc(-n2ncc3c(NC(C)C)ncnc32)c1 | 0 | 0 | 63 | 66 | 0 | 0
COc1ccc(-c2cc(C(F)(F)F)n3nc(C(=O)Nc4c(C)n(C)n(-c5ccccc5)c4=O)cc3n2)cc1 | 0 | - | 0 | 0 | 0 | 0
COc1ccccc1/C=N/OC(=O)c1ccc(F)cc1 | 0 | 0 | 74 | 0 | 0 | 0
C/C(=N\NC(=O)c1cc2ccccc2cc1O)c1ccccn1 | 0 | - | - | 58 | - | -
CC12CCC(=O)C=C1CCC1C2C(O)CC2(C)C1CCC2(O)C(=O)COC(=O)CCC1CCCC1 (configuration not stated) | - | - | - | 0 | - | -
SMILES | HSP90 refold inh | PPC-1+TRAIL kill | FLuc inh counter | TRAIL sens C8 | STAT3 inh | FLuc act counter
O=C1C(C=NCc2ccncc2)=C(O)c2ccccc21 | 0 | 0 | 0 | 0 | 0 | 0
O=C(c1cncc(Br)c1)N1CCN(S(=O)(=O)c2ccc(Cl)cc2)CC1 | 0 | - | - | 0 | - | -
CCCCc1n[nH]c(=S)n1Cc1ccc(Cl)cc1 | 0 | 0 | 0 | 0 | 0 | 0
CC(=O)Oc1ccc(-c2nc(-c3cccnc3)no2)cc1 | 0 | 0 | 60 | 0 | 0 | 0
Cc1ccc(N=Nc2c(C)[nH]n(C(N)=S)c2=O)cc1C | 0 | 0 | 0 | 0 | 0 | 0
Cc1[nH]n(C(N)=S)c(=O)c1N=Nc1ccc2ccccc2c1 | 0 | 0 | 62.6 | 0 | 0 | 0
Cc1ccn2cc(-c3cccc(NC(=O)C(C)C)c3)nc2c1 | 0 | 0 | 57.2 | 0 | 0 | 0
C(=Cc1cnc2ccccc2n1)c1ccc2c(c1)OCO2 | - | - | - | 86 | - | -
c1ccc(Nc2nnc(-c3cccnc3)s2)cc1 | 0 | - | - | 53 | - | -
Cc1ccc(-c2cc(C(=O)N3CCN(c4ccccc4O)CC3)c3ccccc3n2)o1 | 0 | - | - | 65 | - | -
Cc1cc(C)cc(N2C(N)=NC(N)=NC2c2cccc(Cl)c2)c1 (configuration not stated) | 0 | - | - | 69 | - | -
CSc1nc(O)c(/C=C2\C=Nc3ccccc32)[nH]1 | 0 | 0 | 60 | 0 | 0 | 0

High-throughput results deposited in PubChem by several laboratories.
